{"source": "ChEMBL document CHEMBL4311977", "about": "“Design and synthesis of parthenolide and 5-fluorouracil conjugates as potential anticancer agents against drug resistant hepatocellular carcinoma” (Eur J Med Chem, 2019)", "key": {"Bel7402/5-FU [1]": {"test_system": "Bel7402/5-FU", "experiment": "Down regulation of ABCC1 expression in human Bel7402/5-FU cells incubated for 24 hrs by western blot analysis", "assay_type": "functional, cell-based", "method_in_brief": "(§1)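 Bel-7402/5-FU cells were seeded at 5 × 10⁵ per well and left 12 h, then treated with four concentrations (0.5, 1, 2, 5) for 24 h. Cells were PBS-washed and lysed in RIPA on ice for 30 min, then denatured at 100 °C for 5 min. Lysates went through SDS-PAGE and PVDF transfer, 5% milk blocking for 1 h at room temperature, primary antibodies, and HRP secondary for 2 h at room temperature.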"}, "Bel7402/5-FU [2]": {"test_system": "Bel7402/5-FU", "experiment": "Antiproliferative activity against human Bel7402/5-FU incubated for 72 hrs by MTT assay", "assay_type": "functional, cell-based", "method_in_brief": "(§2)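 Bel-7402 and its 5-FU-resistant subline were kept in RPMI-1640 with 10% FBS and 1% penicillin/streptomycin at 37 °C under 5% CO2. Cells were seeded at 5000 per well and left for 12 h, then exposed to a concentration series for 72 h. MTT stock (5 mg/mL) was added for 4 h and the product dissolved in DMSO. OD was read at 570 nm and IC50 obtained by curve fitting.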"}, "Bel7402/5-FU [3]": {"test_system": "Bel7402/5-FU", "experiment": "Induction of apoptosis in human Bel7402/5-FU assessed as necrotic cells at 2.5 uM incubated for 48 hrs by annexinV-FITC/propidium iodide staining based flow cytometry (reference value: 0.024 to 0.157 %)"}, "Bel7402/5-FU [4]": {"test_system": "Bel7402/5-FU", "experiment": "Down regulation of MDR1 expression in human Bel7402/5-FU cells incubated for 24 hrs by western blot analysis", "assay_type": "functional, cell-based", "method_in_brief": "as §1"}, "Bel7402/5-FU [5]": {"test_system": "Bel7402/5-FU", "experiment": "Down regulation of Pgp expression in human Bel7402/5-FU cells at 0.5 uM incubated for 24 hrs by flow cytometry"}, "Bel7402/5-FU [6]": {"test_system": "Bel7402/5-FU", "experiment": "Induction of apoptosis in human Bel7402/5-FU cells assessed as activation of caspase-9 at 0.5 to 5 uM incubated for 24 hrs by Western blot analysis", "assay_type": "functional, cell-based", "method_in_brief": "as §1"}, "Bel7402/5-FU [7]": {"test_system": "Bel7402/5-FU", "experiment": "Potency index, ratio of parthenolide IC50 to compound IC50 for antiproliferative activity against human Bel7402/5-FU cells", "assay_type": "functional"}, "Bel7402/5-FU [8]": {"test_system": "Bel7402/5-FU", "experiment": "Induction of apoptosis in human Bel7402/5-FU assessed as apoptotic cells at 5 uM incubated for 48 hrs by annexinV-FITC/propidium iodide staining based flow cytometry (reference value: 3.37 +/- 0.47 %)"}, "Bel7402/5-FU [9]": {"test_system": "Bel7402/5-FU", "experiment": "Induction of apoptosis in human Bel7402/5-FU assessed as early apoptotic cells at 1 uM incubated for 48 hrs by annexinV-FITC/propidium iodide staining based flow cytometry (reference value: 20.1 to 20.3 %)"}, "Bel7402/5-FU [10]": {"test_system": "Bel7402/5-FU", "experiment": "Induction of apoptosis in human Bel7402/5-FU assessed as late apoptotic cells at 1 uM incubated for 48 hrs by annexinV-FITC/propidium iodide staining based flow cytometry (reference value: 0.268 to 0.945 %)"}, "Bel7402/5-FU [11]": {"test_system": "Bel7402/5-FU", "experiment": "Induction of apoptosis in human Bel7402/5-FU assessed as viable cells at 2.5 uM incubated for 48 hrs by annexinV-FITC/propidium iodide staining based flow cytometry (reference value: 96.9 to 97.1 %)"}, "Bel7402/5-FU [12]": {"test_system": "Bel7402/5-FU", "experiment": "Induction of apoptosis in human Bel7402/5-FU cells assessed as downregulation of Bcl-2 expression at 0.5 to 5 uM incubated for 24 hrs by Western blot analysis", "assay_type": "functional, cell-based", "method_in_brief": "as §1"}, "Bel7402/5-FU [13]": {"test_system": "Bel7402/5-FU", "experiment": "Induction of apoptosis in human Bel7402/5-FU cells assessed as increase in cytochrome C level at 0.5 to 5 uM incubated for 24 hrs by Western blot analysis", "assay_type": "functional, cell-based", "method_in_brief": "as §1"}, "Bel7402/5-FU [14]": {"test_system": "Bel7402/5-FU", "experiment": "Induction of apoptosis in human Bel7402/5-FU assessed as viable cells at 1 uM incubated for 48 hrs by annexinV-FITC/propidium iodide staining based flow cytometry (reference value: 96.9 to 97.1 %)"}, "Bel7402/5-FU [15]": {"test_system": "Bel7402/5-FU", "experiment": "Induction of apoptosis in human Bel7402/5-FU assessed as apoptotic cells at 2.5 uM incubated for 48 hrs by annexinV-FITC/propidium iodide staining based flow cytometry (reference value: 3.37 +/- 0.47 %)"}, "Bel7402/5-FU [16]": {"test_system": "Bel7402/5-FU", "experiment": "Induction of apoptosis in human Bel7402/5-FU assessed as early apoptotic cells at 2.5 uM incubated for 48 hrs by annexinV-FITC/propidium iodide staining based flow cytometry (reference value: 20.1 to 20.3 %)"}, "Bel-7402": {"test_system": "Bel-7402", "experiment": "Antiproliferative activity against human Bel7402 incubated for 72 hrs by MTT assay", "assay_type": "functional, cell-based", "settings": "Bel-7402, 72 h", "method_in_brief": "as §2"}, "Bel7402/5-FU [17]": {"test_system": "Bel7402/5-FU", "experiment": "Induction of apoptosis in human Bel7402/5-FU cells assessed as activation of caspase-3 at 0.5 to 5 uM incubated for 24 hrs by Western blot analysis", "assay_type": "functional, cell-based", "method_in_brief": "as §1"}, "NIH3T3": {"test_system": "NIH3T3", "experiment": "Cytotoxicity against mouse 3T3 cells", "assay_type": "cell-based"}, "Bel7402/5-FU [18]": {"test_system": "Bel7402/5-FU", "experiment": "Increase in ADR intracellular accumulation in human Bel7402/5-FU cells preincubated for 24 hrs followed by adriamycin addition measured after 1 hr by flow cytometry"}, "Bel7402/5-FU [19]": {"test_system": "Bel7402/5-FU", "experiment": "Induction of apoptosis in human Bel7402/5-FU assessed as apoptotic cells at 1 uM incubated for 48 hrs by annexinV-FITC/propidium iodide staining based flow cytometry (reference value: 3.37 +/- 0.47 %)"}, "Bel7402/5-FU [20]": {"test_system": "Bel7402/5-FU", "experiment": "Induction of apoptosis in human Bel7402/5-FU cells assessed as upregulation of Bim expression at 0.5 to 5 uM incubated for 24 hrs by Western blot analysis", "assay_type": "functional, cell-based", "method_in_brief": "as §1"}, "Bel7402/5-FU [21]": {"test_system": "Bel7402/5-FU", "experiment": "Induction of apoptosis in human Bel7402/5-FU cells assessed as upregulation of Bax expression at 0.5 to 5 uM incubated for 24 hrs by Western blot analysis", "assay_type": "functional, cell-based", "method_in_brief": "as §1"}, "Bel7402/5-FU [22]": {"test_system": "Bel7402/5-FU", "experiment": "Induction of apoptosis in human Bel7402/5-FU assessed as late apoptotic cells at 2.5 uM incubated for 48 hrs by annexinV-FITC/propidium iodide staining based flow cytometry (reference value: 0.268 to 0.945 %)"}, "Bel7402/5-FU [23]": {"test_system": "Bel7402/5-FU", "experiment": "Induction of apoptosis in human Bel7402/5-FU assessed as late apoptotic cells at 5 uM incubated for 48 hrs by annexinV-FITC/propidium iodide staining based flow cytometry (reference value: 0.945 %)"}, "Bel7402/5-FU [24]": {"test_system": "Bel7402/5-FU", "experiment": "Induction of apoptosis in human Bel7402/5-FU assessed as necrotic cells at 1 uM incubated for 48 hrs by annexinV-FITC/propidium iodide staining based flow cytometry (reference value: 0.024 to 0.157 %)"}}, "note": "Calls of active or inactive are those of the source. No cut-off for these calls is given here.", "data": [{"compound": "C=C1C(=O)O[C@H]2[C@H]1CC/C(COC(=O)Cn1cc(F)c(=O)n(Cc3ccc(C(F)(F)F)cc3)c1=O)=C\\CC[C@@]1(C)O[C@@H]21", "values": [{"measurement": "Activity", "setting": "Bel7402/5-FU [1]", "value": "Dose-dependent effect"}, {"measurement": "IC50", "setting": "Bel7402/5-FU [2]", "value": 2.25, "unit": "µM"}, {"measurement": "Activity", "setting": "Bel7402/5-FU [3]", "value": 1.87, "unit": "%"}, {"measurement": "Activity", "setting": "Bel7402/5-FU [4]", "value": "Dose-dependent effect"}, {"measurement": "Activity", "setting": "Bel7402/5-FU [5]", "value": "Active"}, {"measurement": "Activity", "setting": "Bel7402/5-FU [6]", "value": "Active"}, {"measurement": "Ratio IC50", "setting": "Bel7402/5-FU [7]", "value": 5.8}, {"measurement": "Activity", "setting": "Bel7402/5-FU [8]", "value": 77.97, "unit": "%"}, {"measurement": "Activity", "setting": "Bel7402/5-FU [9]", "value": 3.5, "unit": "%"}, {"measurement": "Activity", "setting": "Bel7402/5-FU [10]", "value": 0.909, "unit": "%"}, {"measurement": "viability at 2.5 µM", "setting": "Bel7402/5-FU [11]", "value": 85.6, "unit": "%"}, {"measurement": "Activity", "setting": "Bel7402/5-FU [12]", "value": "Active"}, {"measurement": "Activity", "setting": "Bel7402/5-FU [13]", "value": "Active"}, {"measurement": "viability at 1 µM", "setting": "Bel7402/5-FU [14]", "value": 94.3, "unit": "%"}, {"measurement": "Activity", "setting": "Bel7402/5-FU [15]", "value": 14.43, "unit": "%"}, {"measurement": "Activity", "setting": "Bel7402/5-FU [16]", "value": 7.75, "unit": "%"}, {"measurement": "IC50", "setting": "Bel-7402", "value": 2.25, "unit": "µM"}, {"measurement": "Activity", "setting": "Bel7402/5-FU [17]", "value": "Active"}, {"measurement": "IC50", "setting": "NIH3T3", "value": 5.2, "unit": "µM"}, {"measurement": "Activity", "setting": "Bel7402/5-FU [18]", "value": "Dose-dependent effect"}, {"measurement": "Activity", "setting": "Bel7402/5-FU [19]", "value": 4.9, "unit": "%"}, {"measurement": "Activity", "setting": "Bel7402/5-FU [20]", "value": "Active"}, {"measurement": "Activity", "setting": "Bel7402/5-FU [21]", "value": "Active"}, {"measurement": "Activity", "setting": "Bel7402/5-FU [22]", "value": 4.86, "unit": "%"}, {"measurement": "Activity", "setting": "Bel7402/5-FU [23]", "value": "19.5 - 46.1%"}, {"measurement": "Activity", "setting": "Bel7402/5-FU [24]", "value": 1.9, "unit": "%"}]}]}
